# Reference: ChEMBL document CHEMBL4270638, “Sulfonyl-containing phenyl-pyrrolyl pentane analogues: Novel non-secosteroidal vitamin D receptor modulators with favorable physicochemical properties, pharmacokinetic properties and anti-tumor activity” (Eur J Med Chem, 2018)
# pEC50, pIC50: −log10 of the molar value. Calls of active or inactive are those of the source. The calls are words filed in the database; no cut-off is given here.
# Tests used:
# MCF7 [1] = experiment: Induction of apoptosis in human MCF7 cells expressing VDR siRNA assessed as live cells at 1 uM after 24 hrs by Annexin-V-FITC/propidium iodide staining based flow cytometry (reference value: 98.35%); format: functional
# [2] = Half life in Sprague-Dawley rat at 20 mg/kg, ip by HPLC method; format: ADME, organism-based; conditions: in vivo
# Procedure, shortened: (§1)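 Male Sprague-Dawley rats, 180–220 g, n = 3 per group. Dosed iv at 5 mg/kg or ip at 20 mg/kg in ethanol/EL/saline (1:1:18). Plasma sampled at 0, 0.083, 0.167, 0.25, 0.5, 1, 2, 4, 8, 12 and 24 h and centrifuged 12000 rpm for 10 min. Plasma drug measured by HPLC; parameters by PK modelling; mean ± SD.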
# MCF7 [3] = experiment: Induction of apoptosis in human MCF7 cells expressing scrambled siRNA assessed as live cells at 1 uM after 24 hrs by Annexin-V-FITC/propidium iodide staining based flow cytometry (reference value: 97.93%); format: functional
# MCF7 [4] = experiment: Cell cycle arrest in human MCF7 cells expressing scrambled siRNA assessed as accumulation at S phase at 1 uM after 24 hrs by propidium iodide staining based flow cytometry (reference value: 29.79%); format: functional
# [5] = AUC in Sprague-Dawley rat at 5 mg/kg, iv by HPLC method; format: ADME, organism-based; conditions: in vivo; procedure, shortened: as §1
# MCF7 [6] = experiment: Cell cycle arrest in human MCF7 cells expressing VDR siRNA assessed as accumulation at S phase at 1 uM after 24 hrs by propidium iodide staining based flow cytometry (reference value: 32%); format: functional
# [7] = Half life in Sprague-Dawley rat at 5 mg/kg, iv by HPLC method; format: ADME, organism-based; conditions: in vivo; procedure, shortened: as §1
# MCF7 [8] = experiment: Cell cycle arrest in human MCF7 cells expressing scrambled siRNA assessed as accumulation at G2/M phase at 1 uM after 24 hrs by propidium iodide staining based flow cytometry (reference value: 19.6%); format: functional
# MCF7 [9] = experiment: Cell cycle arrest in human MCF7 cells expressing scrambled siRNA assessed as accumulation at G0/G1 phase at 1 uM after 24 hrs by propidium iodide staining based flow cytometry (reference value: 49.28%); format: functional
# [10] = Mean residence time in Sprague-Dawley rat at 5 mg/kg, iv by HPLC method; format: ADME, organism-based; conditions: in vivo; procedure, shortened: as §1
# [11] = Clearance in Sprague-Dawley rat at 5 mg/kg, iv by HPLC method; format: ADME, organism-based; conditions: in vivo; procedure, shortened: as §1
# [12] = AUC in Sprague-Dawley rat at 20 mg/kg, ip by HPLC method; format: ADME, organism-based; conditions: in vivo; procedure, shortened: as §1
# MCF7 [13] = experiment: Induction of apoptosis in human MCF7 cells expressing VDR siRNA assessed as late apoptotic cells at 1 uM after 24 hrs by Annexin-V-FITC/propidium iodide staining based flow cytometry (reference value: 1.01%); format: functional
# MCF7 [14] = experiment: Induction of apoptosis in human MCF7 cells expressing VDR siRNA assessed as early apoptotic cells at 1 uM after 24 hrs by Annexin-V-FITC/propidium iodide staining based flow cytometry (reference value: 0.49%); format: functional
# PC-3 = experiment: Antiproliferative activity against human PC3 cells after 24 hrs by MTT assay; format: functional, cell-based; conditions: PC-3, 24 h
# MCF7 [15] = experiment: Antiproliferative activity against human MCF7 cells expressing VDR siRNA assessed as reduction in BrdU incorporation after 16 hrs by ELISA; format: functional, cell-based; conditions: MCF7, 16 h
# MCF7 [16] = experiment: Antitumor activity against human MCF7 cells xenografted in Balb/c nude mouse assessed as reduction in tumor growth at 10 mg/kg, ip administered three times a week for three weeks starting from day 7 after tumor cell inoculation; format: functional, organism-based
# Procedure, shortened: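 […] BALB/c-nu mice, 10 weeks old. 1×10^7 MCF-7 cells injected into the left fourth mammary fat pad; dosing began at about 50 mm3 tumour volume (day 7), n = 5 per group. Dosed ip at 10 mg/kg in ethanol/EL/saline 1:1:18, three times weekly for three weeks. Tumour volume by calipers = length × width² × 0.5; tumour weight and body weight recorded.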
# Vitamin D3 receptor = molecular target: T1, Vitamin D3 receptor (Homo sapiens, UniProt P11473); experiment: Displacement of fluormone VDR red from human full-length VDR after 4 hrs by fluorescence polarization assay
# T1 sequence (P11473 whole entry): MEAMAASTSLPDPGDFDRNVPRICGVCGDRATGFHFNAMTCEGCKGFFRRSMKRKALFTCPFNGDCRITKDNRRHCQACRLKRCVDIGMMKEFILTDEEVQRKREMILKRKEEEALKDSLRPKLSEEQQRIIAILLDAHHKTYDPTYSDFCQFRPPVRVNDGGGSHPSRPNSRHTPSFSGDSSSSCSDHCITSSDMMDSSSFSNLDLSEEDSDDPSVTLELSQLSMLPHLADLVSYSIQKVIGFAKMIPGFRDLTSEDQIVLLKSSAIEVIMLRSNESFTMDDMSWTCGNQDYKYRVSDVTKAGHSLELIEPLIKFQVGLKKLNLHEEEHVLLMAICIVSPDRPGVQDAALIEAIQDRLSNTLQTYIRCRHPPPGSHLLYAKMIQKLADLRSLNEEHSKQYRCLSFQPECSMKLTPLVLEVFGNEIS
# MCF7 [17] = experiment: Cell cycle arrest in human MCF7 cells expressing VDR siRNA assessed as accumulation at G2/M phase at 1 uM after 24 hrs by propidium iodide staining based flow cytometry (reference value: 17.57%); format: functional
# MCF7 [18] = experiment: Induction of apoptosis in human MCF7 cells expressing scrambled siRNA assessed as necrotic cells at 1 uM after 24 hrs by Annexin-V-FITC/propidium iodide staining based flow cytometry (reference value: 0.16%); format: functional
# MCF7 [19] = experiment: Induction of apoptosis in human MCF7 cells expressing VDR siRNA assessed as necrotic cells at 1 uM after 24 hrs by Annexin-V-FITC/propidium iodide staining based flow cytometry (reference value: 0.15%); format: functional
# MCF7 [20] = experiment: Cell cycle arrest in human MCF7 cells expressing VDR siRNA assessed as accumulation at G0/G1 phase at 1 uM after 24 hrs by propidium iodide staining based flow cytometry (reference value: 49.17%); format: functional
# [21] = Mean residence time in Sprague-Dawley rat at 20 mg/kg, ip by HPLC method; format: ADME, organism-based; conditions: in vivo; procedure, shortened: as §1
# MCF7 [22] = experiment: Antiproliferative activity against human MCF7 cells after 24 hrs by MTT assay; format: functional, cell-based; conditions: MCF7, 24 h
# [23] = Bioavailability in Sprague-Dawley rat at 20 mg/kg, ip by HPLC method; format: ADME, organism-based; conditions: in vivo; procedure, shortened: as §1
# [24] = Clearance in Sprague-Dawley rat at 20 mg/kg, ip by HPLC method; format: ADME, organism-based; conditions: in vivo; procedure, shortened: as §1
# BXPC-3 = experiment: Antiproliferative activity against human BxPC3 cells after 24 hrs by MTT assay; format: functional, cell-based; conditions: BXPC-3, 24 h
# [25] = Solubility of the compound in water at pH 7.4 by HPLC method; format: physicochemical
# Procedure, shortened: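 Aqueous solubility measured at pH 7.4, with samples quantified by HPLC.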
# MCF7 [26] = experiment: Induction of apoptosis in human MCF7 cells expressing scrambled siRNA assessed as late apoptotic cells at 1 uM after 24 hrs by Annexin-V-FITC/propidium iodide staining based flow cytometry (reference value: 0.98%); format: functional
# [27] = molecular target: T2, Retinoic acid receptor RXR-alpha/Vitamin D3 receptor (Homo sapiens, UniProt P11473+P19793); experiment: Transactivation of recombinant human VDR/RXRalpha expressed in HEK293 cells after 24 hrs by Dual-luciferase reporter gene assay; format: cell-based
# T2 sequence (P11473 whole entry): T1 sequence (P11473 whole entry)
# T2 sequence (P19793 whole entry): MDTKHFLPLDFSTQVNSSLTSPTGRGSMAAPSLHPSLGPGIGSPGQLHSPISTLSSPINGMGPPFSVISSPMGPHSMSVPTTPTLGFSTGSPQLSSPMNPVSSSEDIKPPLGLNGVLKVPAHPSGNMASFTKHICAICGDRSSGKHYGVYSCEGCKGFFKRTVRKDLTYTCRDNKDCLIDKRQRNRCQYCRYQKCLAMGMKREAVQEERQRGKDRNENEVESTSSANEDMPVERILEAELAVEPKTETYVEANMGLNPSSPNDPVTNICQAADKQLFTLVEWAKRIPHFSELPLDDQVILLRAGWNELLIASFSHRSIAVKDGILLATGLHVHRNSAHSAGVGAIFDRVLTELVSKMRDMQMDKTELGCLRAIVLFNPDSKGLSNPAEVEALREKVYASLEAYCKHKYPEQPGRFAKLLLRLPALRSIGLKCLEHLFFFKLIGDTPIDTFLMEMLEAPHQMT
# MCF7 [28] = experiment: Induction of apoptosis in human MCF7 cells expressing scrambled siRNA assessed as early apoptotic cells at 1 uM after 24 hrs by Annexin-V-FITC/propidium iodide staining based flow cytometry (reference value: 0.93%); format: functional
# [29] = Half life in rat liver microsomes in presence of NADPH by HPLC method; format: ADME, microsome
# Procedure, shortened: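 Compounds incubated with rat liver microsomes plus NADPH. Remaining compound quantified by HPLC at 0, 5, 10, 20, 30, 45, 60 and 90 min, and half-life calculated.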
# MCF7 [30] = experiment: Antitumor activity against human MCF7 cells xenografted in Balb/c nude mouse assessed as increase in p27 expression at […], ip administered three times a week for three weeks starting from day 7 after tumor cell inoculation by immunohistochemical analysis; format: functional, organism-based
# Procedure, shortened: (§2)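 Orthotopic MCF-7 fat-pad xenografts in nude mice, as above. Dosing ip three times weekly for three weeks. Tumours fixed 24 h in 4% neutral buffered paraformaldehyde, paraffin-embedded and cut at 5 µm. Sections dewaxed with antigen retrieval, peroxidase quenched with 3% H2O2 for 10 min, then immunostained for p21, p27 and Bax.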
# MCF7 [31] = experiment: Antitumor activity against human MCF7 cells xenografted in Balb/c nude mouse assessed as increase in Bax expression at […], ip administered three times a week for three weeks starting from day 7 after tumor cell inoculation by immunohistochemical analysis; format: functional, organism-based; procedure, shortened: as §2
# MCF7 [32] = experiment: Antitumor activity against human MCF7 cells xenografted in Balb/c nude mouse assessed as increase in p21 expression at […], ip administered three times a week for three weeks starting from day 7 after tumor cell inoculation by immunohistochemical analysis; format: functional, organism-based; procedure, shortened: as §2
# Mus musculus [33] = experiment: Hypercalcemic effect in Balb/c nude mouse xenografted with human MCF7 cells assessed as effect on serum calcium level at 0.5 ug/kg, ip administered three times a week for three weeks starting from day 7 after tumor cell inoculation measured on day 17 during compound dosing (reference value: 0.6 umol/ml); conditions: in vivo
# Mus musculus [34] = experiment: Hypercalcemic effect in Balb/c nude mouse xenografted with human MCF7 cells assessed as effect on serum calcium level at 0.5 ug/kg, ip administered three times a week for three weeks starting from day 7 after tumor cell inoculation measured on day 27 (reference value: 0.6 umol/ml); conditions: in vivo
pIC50 (PC-3),pIC50 (MCF7 [22]),pIC50 (BXPC-3),solubility [25],half-life [29],SMILES,Activity (MCF7 [1]),Activity (MCF7 [3]),Activity (MCF7 [4]),Activity (MCF7 [6]),Activity (MCF7 [8]),Activity (MCF7 [9]),Activity (MCF7 [13]),Activity (MCF7 [14]),Activity (MCF7 [17]),Activity (MCF7 [18]),Activity (MCF7 [19]),Activity (MCF7 [20]),Activity (MCF7 [26]),Activity (MCF7 [28]),further results
5.07,4.74,4.80,1.7 µg/mL,0.429 h,CCn1c(C(=O)N[C@@H](C)CO)ccc1C(CC)(CC)c1ccc(OCC(O)C(C)(C)C)c(C)c1 (stereo not given in full),96.87%,95.55%,31.41%,29.44%,11.69%,55.43%,1.79%,0.99%,18.59%,0.26%,0.35%,51.05%,2.88%,1.31%,half-life [2]: 3.47 h; AUC [5]: 4650 ng·h/mL; half-life [7]: 2.89 h; MRT [10]: 5.54 h; clearance [11]: 18 mL/min; AUC [12]: 6040 ng·h/mL; pIC50 (MCF7 [15]): < 4.30; Activity (MCF7 [16]): Active; pIC50 (Vitamin D3 receptor): 6.94; MRT [21]: 5.5 h; bioavailability [23]: 32.5%; CL/F [24]: 55.2 mL/min; pEC50 [27]: 8.17
5.58,5.33,5.27,0.6 µg/mL,1.19 h,CCN(CC)CCNC(=O)c1cc(C(CC)(CC)c2ccc(OCSc3ccccc3)c(C)c2)cn1CC,97.14%,94.44%,31.75%,30.97%,11.15%,55.79%,1.91%,0.58%,17.3%,0.9%,0.37%,50.29%,3.65%,1.01%,
,,,,,C=C1/C(=C\C=C2/CCC[C@]3(C)[C@@H]([C@H](C)CCCC(C)(C)O)CC[C@@H]23)C[C@@H](O)C[C@@H]1O [CALCITRIOL],97.25%,95%,30.32%,30.33%,13.4%,55.16%,1.49%,0.84%,17.15%,0.33%,0.42%,51.38%,3.38%,1.29%,Activity (MCF7 [30]): Active; Activity (MCF7 [31]): Active; Activity (MCF7 [32]): Active; Activity (Mus musculus [33]): 0.6 µmol/mL; Activity (Mus musculus [34]): 0.61 µmol/mL
